Bioassay records: PubChem BioAssay, several laboratories
ALR H2O2 inh = blocks human ALR sulfhydryl oxidase activity. P55789. purified ALR, DTT oxidation, H2O2 HRP-luminol luminescence. inhibition, % (no concentration beside the values). actives 3.8% (n = 290,000);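 active means mean replicate inhibition above about 79%, with every replicate also reaching it, limit read from the data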
Rin1-Abl PPI inh = blocks binding of human Rin1 to Abl; P00519+Q13671; TR-FRET Rin1/Abl binding, biochemical; inhibition, % at 7.35 µM; actives 0.4% (n = 360,000); AID 588664; in the data active means inhibition above about 5%, passing the limit was not always enough
RBBP9 inhibitor = blocks human serine hydrolase RBBP9 | O75884 | recombinant RBBP9, FP-Rh probe fluorescence polarization | inhibition, % at 7.94 µM | actives 0.2% (n = 220,000);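 active means inhibition above the campaign mean of all tested compounds plus 3 SD, cut at about 14% in these data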;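 further: plate controls were DMSO wells with RBBP9 for no effect and wells lacking RBBP9 protein for full effect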
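Measured by: FP readout at 525/598 nm; material: recombinant human RBBP9; also added: Serine-hydrolase probe FP-Rh, 375 nM pre-mixing; medium: Tris buffer pH 8.0, NaCl, Pluronic; replication: one well per compound; doses: one concentration, 7.94 µM nominal, 0.794% DMSO; timing: preincubation 30 min plus labeling 45 min at 25 °C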
UBC13 inh = blocks human UBC13 polyubiquitin chain formation; AID 485273; TR-FRET; inhibition, % at 20 µM; P61088; actives 0.47% (n = 330,000); in the data active means inhibition above about 45%, passing the limit was not always enough
PREPL inhibitor = human PREPL enzyme inhibition; Q4J6C6; recombinant PREPL, fluorescence polarization activity-based probe; inhibition, % at 5.96 µM; actives 0.68% (n = 320,000); AID 2751;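 further: 0% = enzyme with DMSO and 100% = wells lacking enzyme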
Target sequence (Q4J6C6 whole entry, looked up): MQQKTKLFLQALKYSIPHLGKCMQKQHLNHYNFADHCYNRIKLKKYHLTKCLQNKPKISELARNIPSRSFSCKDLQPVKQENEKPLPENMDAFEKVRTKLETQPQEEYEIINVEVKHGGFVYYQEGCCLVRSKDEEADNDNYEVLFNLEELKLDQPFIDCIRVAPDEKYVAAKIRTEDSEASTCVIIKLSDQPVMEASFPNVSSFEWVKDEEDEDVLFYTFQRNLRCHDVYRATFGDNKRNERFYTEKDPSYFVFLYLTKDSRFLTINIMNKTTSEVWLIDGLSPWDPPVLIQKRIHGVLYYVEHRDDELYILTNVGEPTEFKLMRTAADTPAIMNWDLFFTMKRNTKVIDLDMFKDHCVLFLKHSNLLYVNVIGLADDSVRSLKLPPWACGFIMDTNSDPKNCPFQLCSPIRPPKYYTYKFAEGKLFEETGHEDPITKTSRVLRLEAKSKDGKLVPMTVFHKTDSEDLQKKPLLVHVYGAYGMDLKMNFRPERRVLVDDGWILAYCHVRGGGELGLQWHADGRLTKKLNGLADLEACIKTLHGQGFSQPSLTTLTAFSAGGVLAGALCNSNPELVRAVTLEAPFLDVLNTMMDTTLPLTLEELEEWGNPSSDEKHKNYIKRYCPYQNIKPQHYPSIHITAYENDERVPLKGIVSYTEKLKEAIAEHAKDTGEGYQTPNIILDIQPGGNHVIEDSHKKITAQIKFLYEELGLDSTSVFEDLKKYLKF
SUMO HTRF inh = blocks human SUMOylation mediated by UBC9; HTRF SUMOylation assay, SAE1/SAE2 + UBC9, in vitro; inhibition, % at 35 µM; actives 0.36% (n = 290,000); AID 2006; in the data active means inhibition above about 50%, passing the limit was not always enough
PREPL confirm = human PREPL inhibition, confirmation; AID 2803; actives 67% (n = 2,000); shares compounds with PREPL inhibitor; inhibition, % at 5.96 µM; recombinant PREPL, fluorescence polarization activity probe;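 further: 0% = protein with DMSO and 100% = wells lacking protein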
An asterisk follows results filed as active; ? = inconclusive; . = no result given. Most compounds without a hit are left out; they make up all but 4.3% or so of the library. Unless noted, no stated cut-off is given here; in the data, active means inhibition above about 43%; inactive means the rest.

SMILES	ALR H2O2 inh	Rin1-Abl PPI inh	RBBP9 inhibitor	UBC13 inh	PREPL inhibitor	SUMO HTRF inh	PREPL confirm
CCOc1ccc(-c2cnc(NCc3cccc4ccccc34)n2CCOC)cc1	-1	-1	.	16	47*	24	43
CCOC(=O)C1=C(CS(=O)(=O)c2ccc(C)cc2)NC(=O)NC1c1cc(OC)c(OC)c(OC)c1 (centres undefined)	-29	2	.	-11	45*	-12	40
COc1ccc(CNc2ccccn2)c(O)c1	.	0	.	-5	.	-4	.
COc1ccc2cc(C(=O)C3CCCN(C(=O)C4=NN(C)C(=O)CC4)C3)ccc2c1 (centres undefined)	-8	-5	.	20	44*	17	32
COc1ccc(C(=O)CSc2ccc(-c3ccco3)nn2)cc1	?	-3	-5	-8	-5	32	.
Cc1ccc(C2(C)NC(=O)N(CC(=O)Nc3ccc4[nH]c(=O)[nH]c4c3)C2=O)cc1 (centres undefined)	-3	-1	3	0	46*	14	37
O=C(N/N=C1\CCCc2c1[nH]c1ccc(Cl)cc21)c1ccncc1	2	-2	.	-12	45*	.	55*
Cc1ccc(C(=O)Oc2coc(CSc3nnc(NC(=O)c4cccs4)s3)cc2=O)cc1	5	-1	-19	-3	76*	27	85*
CCN1CCN(c2ccc(NC(=O)COc3ccc(Cl)cc3C)cc2)CC1	.	3	.	13	43*	.	53*
Cc1ccc(S(=O)(=O)NC(=O)NC2=NC(C)(C)N(c3ccc(Cl)c(Cl)c3)C(N)=N2)cc1	.	1	.	.	.	.	.
NC(=O)c1nsc(C(=O)N(CC(=O)NC2CCCCC2)Cc2ccc(F)cc2)c1N	3	2	.	17	16	18	.
CSc1ccccc1NC(=O)CSCc1nc2sc(C)c(C)c2c(=O)[nH]1	57	1	.	2	1	.	.
CC1=C(C(=O)OC2CCCCCCC2)C(c2ccc(O)cc2)NC(=O)N1 (centres undefined)	5	-2	-4	-9	12	8	.
COc1ccc(N2CCN(c3oc(-c4ccco4)nc3C#N)CC2)cc1	33	-1	-2	6	44*	0	35
N#CCN1CCN(CC(=O)c2ccc(Br)cc2)CC1	6	4	-4	-6	0	-14	.
COc1ccccc1-c1nc(C#N)c(N2CCN(c3ccccc3)CC2)o1	-1	5	0	4	48*	2	39
COc1ccc2cc(C(=O)C3CCCN(C(=O)c4cccnc4)C3)ccc2c1 (centres undefined)	-6	-12	.	23	45*	22	39
Cc1ccn2cc(-c3cccc(NC(=O)C(C)C)c3)nc2c1	4	-1	0	7	-4	8	.
c1ccc(NCCSc2nc3ccccc3s2)cc1	.	-1	.	.	.	.	.
COc1ccccc1Nc1c2c(nc3ccc(N)cc13)CCCC2	99*	-4	7	-9	44*	-3	27
Cc1c(CCOC(=O)c2ccc([N+](=O)[O-])cc2)sc[n+]1CC(=O)c1ccccc1	6	1	-1	13	63*	-1	29
COc1cc(/C=C2/C(=N)N3OC(C)=CC3=NC2=O)ccc1OC(=O)c1ccco1	11	-3	1	5	46*	-1	60*
COC(=O)CCC(=O)OC1(C)C(=O)C2=CN(CC3CC3)C(c3ccc(OC)cc3)=CC2=C(Br)C1=O (centres undefined)	.	1	.	-87	69*	34	56*
O=C(Nc1ccccc1)C1=C[C@@H](c2coc3ccccc3c2=O)C[C@@H](OCc2ccc(CO)cc2)O1	-4	5	-1	-5	49*	-8	48*
COc1ccc(NC(=O)N2CCCC2C(=O)Nc2ccc(C)cc2C)cc1 (centres undefined)	-1	-2	.	2	-5	9	.
